Experiments:
[1] = target: T1, Angiotensin-converting enzyme (Mus musculus) (UniProt P09470); test: (§1) In vivo percent inhibition activity against lung Angiotensin I converting enzyme 2 hr after oral administration of a dose of 2.6 x 10e-5 mol/kg; format: functional, organism-based
T1 sequence (whole entry): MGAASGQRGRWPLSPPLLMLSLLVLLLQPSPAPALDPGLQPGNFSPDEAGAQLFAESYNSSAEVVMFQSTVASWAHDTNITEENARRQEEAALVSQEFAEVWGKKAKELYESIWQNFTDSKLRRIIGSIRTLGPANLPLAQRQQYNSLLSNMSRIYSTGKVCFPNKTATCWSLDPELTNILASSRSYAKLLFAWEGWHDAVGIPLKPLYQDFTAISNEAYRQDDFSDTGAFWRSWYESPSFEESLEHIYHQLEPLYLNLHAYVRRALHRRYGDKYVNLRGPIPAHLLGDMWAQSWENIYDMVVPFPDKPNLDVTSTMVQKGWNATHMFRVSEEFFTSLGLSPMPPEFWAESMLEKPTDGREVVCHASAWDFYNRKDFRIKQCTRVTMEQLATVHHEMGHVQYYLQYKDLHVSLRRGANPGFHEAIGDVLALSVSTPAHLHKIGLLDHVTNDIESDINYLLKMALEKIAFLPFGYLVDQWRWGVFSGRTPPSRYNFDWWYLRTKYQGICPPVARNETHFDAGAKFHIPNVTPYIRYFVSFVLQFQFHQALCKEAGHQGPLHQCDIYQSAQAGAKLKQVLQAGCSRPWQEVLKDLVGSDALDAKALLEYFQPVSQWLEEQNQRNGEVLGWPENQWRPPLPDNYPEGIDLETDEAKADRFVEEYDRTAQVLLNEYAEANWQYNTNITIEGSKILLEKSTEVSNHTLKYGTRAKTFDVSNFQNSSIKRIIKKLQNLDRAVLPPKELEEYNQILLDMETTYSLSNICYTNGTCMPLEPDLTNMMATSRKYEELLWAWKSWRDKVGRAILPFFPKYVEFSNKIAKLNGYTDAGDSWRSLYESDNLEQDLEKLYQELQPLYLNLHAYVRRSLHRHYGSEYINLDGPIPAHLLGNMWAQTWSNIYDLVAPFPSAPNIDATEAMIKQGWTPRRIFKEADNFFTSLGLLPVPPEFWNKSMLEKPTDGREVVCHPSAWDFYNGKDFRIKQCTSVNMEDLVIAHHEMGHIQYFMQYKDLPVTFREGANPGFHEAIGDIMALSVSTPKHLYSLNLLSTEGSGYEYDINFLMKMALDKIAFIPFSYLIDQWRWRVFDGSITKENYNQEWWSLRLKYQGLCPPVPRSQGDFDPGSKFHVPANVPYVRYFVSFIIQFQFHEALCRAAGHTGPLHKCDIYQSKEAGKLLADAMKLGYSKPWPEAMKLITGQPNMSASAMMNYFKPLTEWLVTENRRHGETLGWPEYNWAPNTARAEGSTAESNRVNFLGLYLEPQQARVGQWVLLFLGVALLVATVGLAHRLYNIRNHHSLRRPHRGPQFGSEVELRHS
Summary of the method: (§2)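 Mice dosed orally in 10% ethanol/10% cremophor/80% water. At 2 h, [3H]trandaloprilate (0.5 µCi) given iv; 15 min later lungs homogenized at 4 °C in 50 mM Tris-HCl pH 8.0 with 1 mM NaCl, centrifuged, and radioactivity counted. Total binding from untreated mice; nonspecific binding from probe coinjected with 1000 equiv captopril.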

[2] = target: T2, Neprilysin (Mus musculus) (UniProt Q61391); test: (§3) In vivo percent inhibition activity against kidney Neutral endopeptidase 2 hr after oral administration of a dose of 2.6 x 10e-5 mol/kg; format: functional, organism-based
T2 sequence (whole entry): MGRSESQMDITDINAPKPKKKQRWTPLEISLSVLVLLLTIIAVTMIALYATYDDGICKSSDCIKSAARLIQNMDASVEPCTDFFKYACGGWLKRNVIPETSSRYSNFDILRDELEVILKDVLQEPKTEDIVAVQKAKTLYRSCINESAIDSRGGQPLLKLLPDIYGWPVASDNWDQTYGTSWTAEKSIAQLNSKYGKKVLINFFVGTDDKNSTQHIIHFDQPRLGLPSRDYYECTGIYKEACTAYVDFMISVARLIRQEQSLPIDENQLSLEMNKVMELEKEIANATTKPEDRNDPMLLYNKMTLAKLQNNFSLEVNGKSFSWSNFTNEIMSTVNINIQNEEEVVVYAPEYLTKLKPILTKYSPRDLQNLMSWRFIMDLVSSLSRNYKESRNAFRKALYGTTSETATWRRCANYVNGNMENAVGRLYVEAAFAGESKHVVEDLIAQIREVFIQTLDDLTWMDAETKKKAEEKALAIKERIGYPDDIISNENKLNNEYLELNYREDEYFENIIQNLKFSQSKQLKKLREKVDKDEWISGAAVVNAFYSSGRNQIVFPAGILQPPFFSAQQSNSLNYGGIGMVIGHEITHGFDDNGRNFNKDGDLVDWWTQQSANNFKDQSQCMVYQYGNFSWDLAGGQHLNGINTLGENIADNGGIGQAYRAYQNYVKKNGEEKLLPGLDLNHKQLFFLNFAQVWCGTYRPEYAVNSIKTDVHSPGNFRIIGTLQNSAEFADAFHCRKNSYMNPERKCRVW
Summary of the method: (§4)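 Mice given a single oral dose in 10% ethanol/10% cremophor/80% water; kidneys taken 2 h later and homogenized at 4 °C in 50 mM Tris-HCl pH 7.4. Membrane fraction (100000g) preincubated 5 min at 25 °C with bestatin and captopril, then incubated 10 min with [3H]-D-Ala2-Leu-enkephalin (2 × 10^-8 M). [3H]Tyr-D-Ala-Gly counted; blanks contained 10^-5 M retrothiorphan.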

[3] = target: T1, Angiotensin-converting enzyme (Mus musculus); test: as §1; format: organism-based; summary of the method: as §2
[4] = target: T2, Neprilysin (Mus musculus); test: as §3; format: organism-based; summary of the method: as §4

SMILES | inhibition [1] | inhibition [2] | inhibition [3] | inhibition [4]
O=C(NCC(=O)N1[C@@H](c2ccccc2)CC[C@H]1C(=O)O)[C@@H](S)Cc1ccccc1 | 63% | 75% | – | –
Cc1ccccc1[C@H]1CC[C@@H](C(=O)O)N1C(=O)CNC(=O)[C@@H](S)Cc1ccccc1 | 57% | 37% | – | –
Cc1ccc([C@H]2CC[C@@H](C(=O)O)N2C(=O)CNC(=O)[C@@H](S)Cc2ccc(O)cc2)cc1 | 33% | 3% | – | –
Cc1ccc([C@H]2CC[C@@H](C(=O)O)N2C(=O)CNC(=O)[C@@H](S)Cc2ccccc2)cc1 | 42% | 34% | – | –

Further lines, results first:

inhibition [1] | inhibition [2] | inhibition [3] | inhibition [4] | SMILES
82% | 69% | – | – | O=C(NCC(=O)N1[C@@H](c2ccccc2O)CC[C@H]1C(=O)O)[C@@H](S)Cc1ccc(O)cc1
– | 72% | 89% | – | O=C(NCC(=O)N1[C@@H](c2cccc(O)c2)CC[C@H]1C(=O)O)[C@@H](S)Cc1ccc(O)cc1
– | – | 60% | 44% | Cc1ccccc1C1CC[C@@H](C(=O)O)N1C(=O)CNC(=O)[C@@H](S)Cc1ccc(O)cc1 (single isomer, unassigned)

Reference: ChEMBL document CHEMBL1129041, “Design of orally active dual inhibitors of neutral endopeptidase and angiotensin-converting enzyme with long duration of action” (J Med Chem, 1996)
